From ChEMBL document CHEMBL1126655, “Synthesis and antiviral activity of novel isonucleoside analogs” (J Med Chem, 1993)

What was measured:
Assay type in all cases: functional
Settings in all cases: read-out: ID50 (the source's name)
Human betaherpesvirus 5 = assay: Antiviral activity against Human cytomegalovirus (AD169 strain)
Summary of the method: (§1)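 WI-38 monolayers were infected, with virus adsorbed for 1–2 h. They were then overlaid with EMEM maintenance medium (1% carboxymethyl cellulose, 2.5% FBS) containing duplicate drug dilutions. Monolayers were stained after 4–6 days at 37 °C. ID50 was taken as the concentration giving 50% plaque reduction versus virus controls. Titrations were done in duplicate.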

Human alphaherpesvirus 1 = assay: Antiviral activity against Herpes simplex virus-1 (Schooler strain); summary of the method: as §1
Human alphaherpesvirus 3 = assay: Antiviral activity against Varicella zoster virus (Ellen strain); summary of the method: as §1

For O=c1ccn([C@@H]2CO[C@H](CO)[C@H]2CO)c(=O)[nH]1, the IC50 (Human betaherpesvirus 5) was > 410 µM, the IC50 (Human alphaherpesvirus 1) was > 410 µM and the IC50 (Human alphaherpesvirus 3) was 100 µM.
